Series [1] can be described thus: Apparent solubility of the compound in fasted state simulated intestinal fluid at pH 6.5 by shake flask method relative to ciprofloxacin. Particulars: simulated gi fluid. Format: physicochemical. Summed up: (§1)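 Small-scale shake flask. Excess solid in 500 μL medium (n = 3): USP pH 7.4 phosphate buffer, or pH 6.5 phosphate buffer or FaSSIF per Galia. Supernatant assayed by LC-MS/MS.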

A short description of series [2]: Apparent solubility of the compound in phosphate buffer at pH 6.5 by shake flask method relative to ciprofloxacin. Format: physicochemical. Summed up: as §1
Series [3] is described as follows: Apparent permeability of the compound from basolateral to apical side in human Caco2 cells by LC-MS/MS analysis. Conditions: Caco-2. The format is ADME, cell-based. Summed up:
(§2)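 Caco-2 monolayers ([…] cells seeded on polycarbonate inserts, 0.4 μm pores), kept in 90% air/10% CO2. Transport run at 37 °C across a 6.5/7.4 pH gradient, started by adding 10 μM drug to the donor side. Papp = (ΔQ/Δt)/(A·C0), from steady-state flux, filter area and initial donor concentration. LC-MS/MS quantitation. Mean ± SD of triplicates.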
In general terms: Caco-2 cells form a polarised layer with tight junctions and transporters.

The nature of series [4]: Apparent permeability of the compound from apical to basolateral side in human Caco2 cells at pH 6.5/7.4 by LC-MS/MS analysis. The format is ADME, cell-based. Conditions: Caco-2, pH 6.5. Summed up:
as §2

The nature of series [5]: Apparent solubility of the compound in phosphate buffer at pH 7.4 by shake flask method relative to ciprofloxacin. The format is physicochemical. Summed up: as §1
Series [6] in a line: Efflux ratio of permeability from basolateral to apical side to apical to basolateral side in human Caco2 cells. The format is ADME, cell-based. Particulars: Caco-2.

Broadly, the Papp B→A is how fast a substance crosses the layer from the basolateral side. What is called Papp A→B is how fast a substance crosses the layer from the apical side. What is called efflux ratio is the permeability from basolateral to apical divided by that in the opposite direction, in the common usage.

SMILES strings stand for the structures.

As to `COC(=O)c1cn(C2CC2)c2cc(N3CCNCC3)c(F)cc2c1=O`, the “fold change (FC)” value in series [1] is 111; in series [2], 66; in series [5], 48. The Papp B→A in series [3] was found to be 19.7 ×10⁻⁶ cm/s. Besides, the Papp A→B in series [4] worked out at 1.01 ×10⁻⁶ cm/s. For the same compound, in series [6], the efflux ratio came to 19.

For the compound `CC(C)OC(=O)c1cn(C2CC2)c2cc(N3CCNCC3)c(F)cc2c1=O`, the “fold change (FC)” value in series [1], in series [2] and in series [5] was 0.5 throughout. Further, the Papp B→A in series [3] came out at 35.2 ×10⁻⁶ cm/s. For the same compound, the Papp A→B in series [4] stood at 4.69 ×10⁻⁶ cm/s. Moreover, the efflux ratio in series [6] was 7.

Consider `CCCOC(=O)c1cn(C2CC2)c2cc(N3CCNCC3)c(F)cc2c1=O`, for which the “fold change (FC)” value in series [1], in series [2] and in series [5] was 0.5 throughout. The Papp B→A in series [3] was 62.8 ×10⁻⁶ cm/s. In series [4], the Papp A→B came to 0.43 ×10⁻⁶ cm/s. In series [6], the efflux ratio worked out at 146.

As to `CCCCOC(=O)c1cn(C2CC2)c2cc(N3CCNCC3)c(F)cc2c1=O`, the “fold change (FC)” value in series [1] is recorded as 10; in series [2] it was 27; in series [5], 4. For the same compound, the Papp B→A in series [3] was 65.9 ×10⁻⁶ cm/s. In addition, the Papp A→B in series [4] stood at 4.95 ×10⁻⁶ cm/s. Further, in series [6], the efflux ratio was determined as 13.

For the compound `CCCCCCOC(=O)c1cn(C2CC2)c2cc(N3CCNCC3)c(F)cc2c1=O`, in series [3], the Papp B→A was 264 ×10⁻⁶ cm/s. The Papp A→B in series [4] is 13.9 ×10⁻⁶ cm/s. Moreover, in series [6], the efflux ratio is 19.

Regarding `O=C(OCc1ccccc1)c1cn(C2CC2)c2cc(N3CCNCC3)c(F)cc2c1=O`, in series [3], the Papp B→A turned out to be 116 ×10⁻⁶ cm/s. Further, the Papp A→B in series [4] amounted to 6.42 ×10⁻⁶ cm/s. For the same compound, the efflux ratio in series [6] was found to be 18.

As to `CCOC(=O)c1cn(C2CC2)c2cc(N3CCNCC3)c(F)cc2c1=O` [CIPROFLOXACIN ETHYL ESTER], the “fold change (FC)” value in series [1], in series [2] and in series [5] was 2 each time. The Papp B→A in series [3] was found to be 24.3 ×10⁻⁶ cm/s. Also, the Papp A→B in series [4] was determined as 3.45 ×10⁻⁶ cm/s. Besides, the efflux ratio in series [6] amounted to 7.

Values taken from ChEMBL document CHEMBL2321693, “Optimizing solubility and permeability of a biopharmaceutics classification system (BCS) class 4 antibiotic drug using lipophilic fragments disturbing the crystal lattice” (J Med Chem, 2013).
